# Columns and labels:
# [1] = system: BRD9 interaction with AKT1; experiment: co-immunoprecipitation of BRD9 and AKT1 in MDA-MB-231 cells; format: cell-based; details: 0.1 μM, 16 hours
# Method in brief: (§1)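 Cells grown in DMEM with 10% FBS, penicillin/streptomycin, at 37°C and 5% CO2; HEK293T transfected with Lipofectamine/Plus. Cells rinsed in ice-cold PBS and lysed in Triton buffer (40 mM Hepes pH 7.4, 150 mM NaCl, 1% Triton X-100) or EBC buffer (50 mM Tris pH 7.5, 0.5% NP-40) with protease/phosphatase inhibitors. 1000–3000 μg lysate incubated with agarose-conjugated antibody 3–4 h at 4°C; beads washed five times in NETN; SDS-PAGE immunoblot.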
# SMARCA2/4 = experiment: immunoblot of SMARCA2/4 depletion; format: cell-based; details: 0.1 μM, 16 hours, MDA-MB-231
# Method in brief: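 Cells grown at 37°C, 5% CO2 with 10% FBS: MDA-MB-231 and MCF-7 in DMEM, BT-549 and T-47D in RPMI 1640. After washing in ice-cold PBS, cells were lysed in Triton (pH 7.4) or EBC (pH 7.5) buffer with protease and phosphatase inhibitors. Equal protein was resolved by SDS-PAGE, transferred to PVDF and probed with primary antibodies at 1:1000–1:10,000 in TBST/5% milk.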
# H3K27me3 = experiment: immunoblot of H3K27me3; format: cell-based
# AKT [2] = experiment: immunoblot of AKT phosphorylation in HEK293T cells; format: cell-based, Human; details: 0.1 μM, 0-6 h
# MDA-MB-231 cells [3] = experiment: RNA-seq of treated MDA-MB-231 cells; format: cell-based, human; details: for shared down-regulated genes (I-BRD9 and ipatasertib) / shared up-regulated genes (I-BRD9 and ipatasertib): 5 μM I-BRD9 or 1 μM ipatasertib, Q value < 0.05; for hallmark gene sets significantly enriched among the 186 shared genes: MSigDB, genes shared by I-BRD9 and ipatasertib; for common down-regulated genes significantly marked by H3K27me3: of 116 genes common to I-BRD9 and ipatasertib, epidecodeR
# MDA-MB-231 cells [4] = experiment: RT-qPCR of select common genes in MDA-MB-231 cells; format: cell-based; details: n = 3 biological replicates
# BRD9-BD = experiment: in vitro biotin-peptide pull-down with GST-BRD9-BD; format: binding; details: immunoblot; for relative affinity of BRD9-BD for R391me2s vs H4R3me2s: biotin-labeled peptides, pull-down with GST-BRD9-BD
# Tudor domain of SMN = experiment: biotin-peptide pull-down with GST-SMN-Tudor; format: binding; details: compared to BRD9-BD, immunoblot
# Tudor domain of SND1 = experiment: biotin-peptide pull-down with GST-SND1-Tudor; format: binding; details: compared to BRD9-BD, immunoblot
# BRD9-3Mut = experiment: biotin-peptide pull-down with Myc-BRD9-3Mut; format: binding; details: Myc-BRD9-3Mut from HEK293T WCL; immunoblot
# [5] = system: BRD9 and AKT1 interaction; experiment: co-immunoprecipitation of Myc-BRD9 and HA-AKT1 in HEK293T cells; format: cell-based, Human; details: 5 μM, 24 hours
# AKT [6] = experiment: immunoblot of AKT activation; format: cell-based; details: 5 μM I-BRD9, MDA-MB-231, indicated times
# Method in brief: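 MDA-MB-231 cells kept in DMEM with 10% FBS, penicillin/streptomycin, 37°C, 5% CO2. After treatment, cells washed with ice-cold PBS and lysed in Triton or EBC buffer containing protease/phosphatase inhibitors. Protein quantified by Bio-Rad assay; equal lysate amounts run on SDS-PAGE and transferred to PVDF. Blots probed with pT308-AKT, pS473-AKT, pan-AKT, pGSK-3β and GSK-3β antibodies diluted 1:1000–1:10,000 in TBST/5% milk.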
# AKT1 PH and KD domains = experiment: interaction of AKT1 PH and KD domains in HEK293T cells; format: cell-based, Human; details: 5 μM I-BRD9, 16 h
# EZH2 = experiment: AKT-mediated phosphorylation of EZH2, phospho-AKT substrate antibody; format: cell-based, Human; details: 5 μM I-BRD9, 16 h, HEK293T transfected with HA-EZH2
# Method in brief: as §1
compound,measurement,setting,value
Cc1ncsc1-c1ccc([C@H](C)NC(=O)[C@@H]2C[C@@H](O)CN2C(=O)[C@@H](NC(=O)CN2CCN(c3cc(-c4ccccc4O)nnc3N)CC2)C(C)(C)C)cc1 [AU-15330],effect on BRD9 interaction with AKT1,[1],minimal effects on BRD9 interaction with AKT1
same,depletion of SMARCA2/4,SMARCA2/4,depletion of SMARCA2/4
same,"H3K27me3, AU-15330","H3K27me3; 0.1 μM, 0-6 h, HEK293T",minor effects
same,"AKT phosphorylation, AU-15330",AKT [2],minor effects
O=c1cc(N2CCOCC2)oc2c(-c3ccccc3)cccc12 [LY294002],"H3K27me3 level, LY294002","H3K27me3; 0, 10, 20 μM, 16 h, MDA-MB-231",elevated
CC(C)NC[C@@H](C(=O)N1CCN(c2ncnc3c2[C@H](C)C[C@H]3O)CC1)c1ccc(Cl)cc1 [ipatasertib],"H3K27me3 level, ipatasertib","H3K27me3; 0, 1, 5 μM, 16 h, MDA-MB-231",elevated
same,share of AKT-down-regulated genes that are common with I-BRD9,"MDA-MB-231 cells [3]; 1 μM ipatasertib, 16 hours",59%
same,share of AKT-up-regulated genes that are common with I-BRD9,"MDA-MB-231 cells [3]; 1 μM ipatasertib, 16 hours",32%
same,shared down-regulated genes (I-BRD9 and ipatasertib),MDA-MB-231 cells [3]; 16 hours,116 genes
same,shared up-regulated genes (I-BRD9 and ipatasertib),MDA-MB-231 cells [3]; 16 hours,70 genes
same,hallmark gene sets significantly enriched among the 186 shared genes,MDA-MB-231 cells [3],Nine
same,common down-regulated genes significantly marked by H3K27me3,MDA-MB-231 cells [3],Seventy-five
same,"mRNA of shared genes in hallmark pathways, ipatasertib","MDA-MB-231 cells [4]; 1 μM ipatasertib, 16 hours",transcriptionally repressed
Biotin-Ahx-GLLKKDPKQ(Rme2s)LGGGSEDA [R391me2s],relative affinity of BRD9-BD for R391me2s vs H4R3me2s,BRD9-BD,greater affinity for R391me2s than H4R3me2s
same,binding of Tudor domain of SMN to R391me2s,Tudor domain of SMN,much weaker or no binding
same,binding of Tudor domain of SND1 to R391me2s,Tudor domain of SND1,much weaker or no binding
same,binding of BRD9-3Mut to AKT1-R391me2s peptide,BRD9-3Mut,incapable of binding
CC[C@H](C)n1cc(C)c2c(C(=O)NCc3c(C)cc(C)[nH]c3=O)cc(-c3ccc(N4CCNCC4)nc3)cc21 [GSK126],effect on H3K27me3 elevation caused by loss of BRD9,"H3K27me3; 5 μM GSK126, 16 h, MDA-MB-231, sgBRD9",completely blocked
same,effect on I-BRD9-enhanced H3K27me3,"H3K27me3; GSK126 with I-BRD9, 16 h, MDA-MB-231 (fig. S6D)",suppressed
same,transcription of common genes of BRD9 and AKT,"MDA-MB-231 cells [4]; 5 μM GSK126, 48 hours",increased the transcription of common genes of BRD9 and AKT
Nc1cc(C(F)(F)F)c(-c2cc(N3CCOCC3)nc(N3CCOCC3)n2)cn1 [BKM120],"H3K27me3 level, BKM120","H3K27me3; 0, 1, 5 μM, 16 h, MDA-MB-231",elevated
CCn1cc(-c2cccc(C(F)(F)F)c2)c2sc(C(=N)NC3CCS(=O)(=O)CC3)cc2c1=O [I-BRD9],effect on AKT1-R391me2s peptide binding of BRD9-BD in vitro,"BRD9-BD; 5 μM I-BRD9, pull-down",blocked the AKT1-R391me2s peptide binding of BRD9-BD in vitro
same,effect on BRD9 and AKT1 interaction in cells,[5],markedly impaired BRD9 and AKT1 interaction in cells
same,"AKT activation, I-BRD9",AKT [6],diminished AKT activation in a time-dependent manner
same,"interaction between PH and KD domains, I-BRD9",AKT1 PH and KD domains,enhance the interaction between the PH and KD domains
same,"H3K27me3, I-BRD9 combined with AKT1 depletion","H3K27me3; 5 μM I-BRD9, 16 h, AKT1-depleted MDA-MB-231",did not further induce H3K27me3
same,H3K27me3 induction by I-BRD9 upon overexpression of myr-AKT1,"H3K27me3; 5 μM I-BRD9, 16 h, MDA-MB-231 stably expressing Myr-AKT1 (fig. S6J)",largely suppressed H3K27me3 induction
same,"H3K27me3 signal, I-BRD9","H3K27me3; MDA-MB-231 (Fig. 5D) and MDA-MB-436 (0, 1, 5 μM, fig. S6C), 16 h",markedly enhanced H3K27me3 signal
same,AKT-mediated phosphorylation of EZH2,EZH2,largely blocked AKT-mediated phosphorylation of EZH2
same,shared down-regulated genes (I-BRD9 and ipatasertib),MDA-MB-231 cells [3]; 16 hours,116 genes
same,shared up-regulated genes (I-BRD9 and ipatasertib),MDA-MB-231 cells [3]; 16 hours,70 genes
same,hallmark gene sets significantly enriched among the 186 shared genes,MDA-MB-231 cells [3],Nine
same,common down-regulated genes significantly marked by H3K27me3,MDA-MB-231 cells [3],Seventy-five
same,"mRNA of shared genes in hallmark pathways, I-BRD9","MDA-MB-231 cells [4]; 5 μM I-BRD9, 16 hours",transcriptionally repressed
"H4R3me2s: Biotin-H4R3me2s peptide, ANASPEC AS-65424",relative affinity of BRD9-BD for R391me2s vs H4R3me2s,BRD9-BD,greater affinity for R391me2s than H4R3me2s
